Data set [1] in a line: Compound was evaluated for aqueous solubility at pH 7.2. The conditions noted are these: buffer.
Data set [2] has as its system Actinobacillus pleuropneumoniae. The data set can be described thus: In vitro antibacterial activity against anaerobically grown Actinobacillus pleuropneumoniae ([…]). The class given is functional. The procedure, abridged:
(§1)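 Agar dilution MICs. Anaerobic strains were tested on tryptose agar with 5% bovine blood and incubated 48 h at 39 °C in an anaerobe chamber under N2/CO2/H2 (80:10:10).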

For the next data set, the system named is Trueperella pyogenes. The data set can be described thus: In vitro antibacterial activity against anaerobically grown Actinomyces pyogenes (14D002). The class given is functional. The procedure, abridged:
as §1

The test system of the next data set is Phocaeicola vulgatus. The experiment in a line: In vitro antibacterial activity against anaerobically grown Bacteroides vulgatus (78D029). The class given is functional. The procedure, abridged: as §1
In data set [3] the test system is Bordetella bronchiseptica. The experiment in a line: In vitro antibacterial activity against aerobically grown Bordetella bronchiseptica (73A009). The class given is functional. The procedure, abridged: (§2)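 Agar dilution MICs. Aerobic strains were tested on brain heart infusion agar and incubated aerobically at 37 °C for 18–20 h.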
Data set [4] concerns Escherichia coli. The experiment in a line: In vivo protective dose was evaluated against Escherichia coli (51A266) in mouse(sc). The class given is functional. The conditions noted are these: read-out: PD50. The procedure, abridged: (§3)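 Female CF-1 mice (15 g), groups of 10, challenged ip with 0.5 mL bacterial suspension (P. multocida 59A006 or E. coli 51A266 at 3.0 × 10^8 cfu/mL; S. choleraesuis 58B010 at 8.5 × 10^2 cfu/mL). Drug given sc or po at 30 min, 4 h and 24 h after challenge; survival recorded at 96 h; PD50 by probit analysis.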

The subject of data set [5] is Escherichia coli. The data set can be described thus: In vitro antibacterial activity against aerobically grown Escherichia coli (51A538). The class given is functional. An outline of the steps:
as §2

The subject of data set [6] is Escherichia coli. The data set can be described thus: Escherichia coli DNA cleavage endpoint value which is the minimum amount required (in micro g/mL) to induce detectable cleavage of supercoiled pBR322 substrate to linear form (gyrase). The class given is functional. The conditions noted are these: read-out: MIC. The procedure, abridged: (§4)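 DNA gyrase A and B subunits were purified from E. coli overproducers. About 2 units of holoenzyme were incubated with pBR322 in Tris-HCl pH 7.5 containing MgCl2, spermidine, DTT, 0.2 mM ATP, BSA and tRNA. Drug was added as 2-fold serial dilutions, and reactions ran for 60 min at 25 °C. Reactions were stopped with SDS and proteinase K, then run on agarose and stained with ethidium. The endpoint was the lowest concentration giving detectable linear DNA.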

Data set [7] in a line: In vitro antibacterial activity against Aerobically grown Pasteurella haemolytica (59B018). The class given is functional. The conditions noted are these: Mannheimia haemolytica. An outline of the steps:
as §2

In data set [8] the test system is Pasteurella multocida. The experiment in a line: In vitro antibacterial activity against aerobically grown Pasteurella multocida (59A006). The class given is functional. The procedure, abridged:
as §2

In data set [9] the test system is Pasteurella multocida. The experiment in a line: In vivo protective dose was evaluated against Pasteurella multocida (59A006) in mouse(sc). The class given is functional. The conditions noted are these: read-out: PD50. An outline of the steps: as §3
For data set [10], the system named is Salmonella enterica. The experiment in a line: In vitro antibacterial activity against aerobically grown Salmonella choleraesuis (58B015). The class given is functional.
The next data set relates to Staphylococcus aureus. The data set can be described thus: In vitro antibacterial activity against aerobically grown Staphylococcus aureus (54B004). The class given is functional. The procedure, abridged:
as §2

The nature of data set [11]: In vitro evaluation for antibacterial activity against anaerobically grown Treponema hyodysenteriae (94A007). The class given is functional. The conditions noted are these: Brachyspira hyodysenteriae.
The test system of the next data set is Clostridium perfringens. The experiment in a line: microbe, parasite or virus in culture. The class given is functional.
Data set [12] concerns Escherichia coli. The data set can be described thus: In vivo protective dose was evaluated against Escherichia coli (51A266) in mouse(po). The class given is functional. The conditions noted are these: read-out: PD50. The procedure, abridged:
as §3

In data set [13] the test system is Pasteurella multocida. The experiment in a line: In vivo protective dose was evaluated against Pasteurella multocida (59A006) in mouse(po). The class given is functional. The conditions noted are these: read-out: PD50. The procedure, abridged:
as §3

Data set [14] relates to Escherichia coli. The data set can be described thus: The Escherichia coli DNA cleavage endpoint value which is the minimum amount of compound required (micro g/mL) to induce detectable cleavage of supercoiled pBR322 substrate to the linear form (gyrase). The class given is functional. The procedure, abridged: as §4
In data set [15] the test system is Actinobacillus pleuropneumoniae. The experiment in a line: Compound was evaluated for minimum effective dose Actinobacillus pleuropneumonia, peroral dose administration. The class given is functional. The conditions noted are these: po, read-out: MED. An outline of the steps:
(§5)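 Calf and swine respiratory disease models. Calves received acetic acid intratracheally on the day before and on day 0, then an endotracheal challenge with P. haemolytica B280PA, about 5 × 10^8 cfu/mL. They were dosed im with a 2.5% or 5% solution in sterile water on days 0 and 1 (SID × 2). Pigs weighing 8.5–12.5 kg were challenged intranasally with A. pleuropneumoniae B316HM, 10^9 cfu/mL. They were dosed once within 1 h, either im (1% or 2.5% solution) or by gavage (0.5% solution). MED was the lowest dose giving significant reduction of lung pathology.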

Another data set concerns Mannheimia haemolytica. The experiment in a line: Dose was evaluated for minimum effective dose Pasteurella haemolytica, intramuscular dose administration. The conditions noted are these: im, read-out: MED. The class given is functional. An outline of the steps: as §5
Data set [16] has as its system Salmonella enterica. The experiment in a line: In vivo protective dose was evaluated against Salmonella choleraesuis (58B010) in mouse(po). The class given is functional. The conditions noted are these: read-out: PD50. An outline of the steps:
as §3

Data set [17] has as its system Actinobacillus pleuropneumoniae. The data set can be described thus: Dose was evaluated for minimum effective dose actinobacillus pleuropneumonia, intramuscular dose administration. The conditions noted are these: im, read-out: MED.

Converted amounts (≈) assume the structure as drawn. Where only a bound is given, the exact number is not on record here.

These results are taken from ChEMBL document CHEMBL1126160, “Synthesis and structure-activity relationships of 7-diazabicycloalkylquinolones, including danofloxacin, a new quinolone antibacterial agent for veterinary medicine” (J Med Chem, 1992).

The solubility is the concentration that dissolves in the medium under given conditions. Lower therefore signals little dissolved substance. `O=C(O)c1cn(C2CC2)c2cc(N3C[C@@H]4C[C@H]3CN4)c(F)cc2c1=O`: the solubility in data set [1] stood at 77 µg/mL (≈ 224 µM). Also, the MIC in data set [2] is 0.1 µg/mL (≈ 0.291 µM); in the data set on Trueperella pyogenes it was 3.13 µg/mL (≈ 9.12 µM); in the data set on Phocaeicola vulgatus, > 3.13 µg/mL; in data set [3], > 1.56 µg/mL; in the data set on Escherichia coli [5], 0.1 µg/mL (≈ 0.291 µM); in data set [7], 0.2 µg/mL (≈ 0.582 µM). For the same compound, the MIC in the data set with Pasteurella multocida [8] worked out at 0.2 µg/mL (≈ 0.582 µM); against Salmonella enterica [10], 0.05 µg/mL (≈ 0.146 µM); in the data set on Staphylococcus aureus, 1.56 µg/mL (≈ 4.54 µM); in [11], 1.56 µg/mL (≈ 4.54 µM); against Clostridium perfringens it was 0.1 µg/mL (≈ 0.291 µM). The ED50 with Escherichia coli [4] is 0.92 mg/kg; in the data set on Pasteurella multocida [9] it was 0.2 mg/kg. Further, the minimum concentration inducing gyrase-mediated DNA cleavage in the data set with Escherichia coli [6] was found to be 0.39 µg/mL.
With `CCn1cc(C(=O)O)c(=O)c2cc(F)c(N3CCNCC3)cc21` [NORFLOXACIN], in data set [1], the concentration in solution (solubility) came to 350 µg/mL (≈ 1100 µM). Further, the MIC in [2] is < 0.05 µg/mL; against Trueperella pyogenes, 12.5 µg/mL (≈ 39.1 µM); in the data set with Phocaeicola vulgatus, 25 µg/mL (≈ 78.3 µM); in data set [3], 6.25 µg/mL (≈ 19.6 µM); with Escherichia coli [5], 0.1 µg/mL (≈ 0.313 µM); in data set [7], 0.05 µg/mL (≈ 0.157 µM). Moreover, the MIC stood at 0.05 µg/mL (≈ 0.157 µM) in the data set on Pasteurella multocida [8]; 0.1 µg/mL (≈ 0.313 µM) against Salmonella enterica [10]; 3.13 µg/mL (≈ 9.8 µM) in the data set with Staphylococcus aureus; 6.25 µg/mL (≈ 19.6 µM) in [11]; 0.39 µg/mL (≈ 1.22 µM) against Clostridium perfringens. The ED50 in the data set on Escherichia coli [12] was 8.84 mg/kg; in the data set on Escherichia coli [4] it was 0.46 mg/kg; with Pasteurella multocida [13] it was 0.63 mg/kg; with Pasteurella multocida [9], 5.54 mg/kg. The minimum concentration inducing gyrase-mediated DNA cleavage in the data set with Escherichia coli [6] amounted to 0.78 µg/mL.
Turning to `CN1C[C@@H]2C[C@H]1CN2c1c(F)cc2c(=O)c(C(=O)O)cn(C3CC3)c2c1Cl`, the MIC in data set [2] is < 0.05 µg/mL; in the data set with Trueperella pyogenes, 0.39 µg/mL (≈ 0.995 µM); in the data set on Phocaeicola vulgatus it was 0.78 µg/mL (≈ 1.99 µM); in [3], 0.39 µg/mL (≈ 0.995 µM); in the data set with Escherichia coli [14] it was 0.19 µg/mL (≈ 0.485 µM); against Escherichia coli [5] it was < 0.05 µg/mL. For the same compound, the MIC in the data set on Pasteurella multocida [8] was < 0.05 µg/mL; against Salmonella enterica [10], < 0.05 µg/mL; in the data set with Staphylococcus aureus, 0.1 µg/mL (≈ 0.255 µM); in data set [11], 6.25 µg/mL (≈ 16 µM); in the data set with Clostridium perfringens, 0.2 µg/mL (≈ 0.51 µM).
In the case of `CN1C[C@@H]2C[C@H]1CN2c1cc2c(cc1F)c(=O)c(C(=O)O)cn2C1CC1` [DANOFLOXACIN], the minimal effective dose in data set [15] was determined as 0.6 mg/kg; with Mannheimia haemolytica it was 0.15 mg/kg; in data set [17], 0.15 mg/kg. The MIC in data set [2] is 0.05 µg/mL (≈ 0.14 µM); against Trueperella pyogenes it was > 3.13 µg/mL; against Phocaeicola vulgatus it was 3.13 µg/mL (≈ 8.76 µM); in data set [3] it was 0.78 µg/mL (≈ 2.18 µM); against Escherichia coli [5], 0.05 µg/mL (≈ 0.14 µM); in data set [7], 0.05 µg/mL (≈ 0.14 µM). The MIC against Pasteurella multocida [8] was determined as 0.01 µg/mL (≈ 0.028 µM); against Salmonella enterica [10], 0.05 µg/mL (≈ 0.14 µM); against Staphylococcus aureus, 0.39 µg/mL (≈ 1.09 µM); in data set [11], 0.39 µg/mL (≈ 1.09 µM); against Clostridium perfringens, 0.2 µg/mL (≈ 0.56 µM). Also, the values for the ED50 in the data set on Escherichia coli [12], in the data set with Pasteurella multocida [13] and with Salmonella enterica [16] were 0.4 mg/kg, 0.31 mg/kg and 1.12 mg/kg, respectively. The minimum concentration inducing gyrase-mediated DNA cleavage with Escherichia coli [6] was found to be 0.78 µg/mL.
